Screening data from PubChem.
SENP6 block: SENP6 protease inhibitors, primary screen, biochemical, luminescence, uHTS; 1.8% of 330,000 active; AID 2599, 2010; Sentrin-specific protease 6 (Homo sapiens), Q9GZR1; inhibition, % at 10 µM; Recombinant SENP6 catalytic domain, aminoluciferin luminescence;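 active = inhibition above about 50% at the single tested dose, limit read from the data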;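 also: plate controls were DMSO wells with enzyme for no effect and DMSO wells lacking enzyme for full effect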
SENP8 block-1: human SENP8 protease inhibitors, primary screen, biochemical, fluorescence, Nedd8 protein substrate, uHTS; Sentrin-specific protease 8 (Homo sapiens), Q96LD8; recombinant SENP8; inhibition, % at 20 µM; 0.64% of 360,000 active; AID 602440, 2012; in the data active = inhibition mostly above about 40%, no sharp cut-off; inactive = mostly below about 27%
SENP1 FRET inh: human SENP1 catalytic domain inhibitors, primary screen, biochemical, FRET, uHTS; Sentrin-specific protease 1 (Homo sapiens), Q9P0U3; recombinant SENP1 catalytic domain, CyPet-SUMO1-YPet FRET cleavage; inhibition, % at 10 µM; 0.21% of 360,000 active;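 active = inhibition at least 30% at 10 µM, raw YFP signal under a set limit, fluorescence ratio 0.5 to 1.5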;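 also: 0% = enzyme with DMSO and 100% = no enzyme wells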
Target sequence (Q9P0U3 419-644 limits assumed): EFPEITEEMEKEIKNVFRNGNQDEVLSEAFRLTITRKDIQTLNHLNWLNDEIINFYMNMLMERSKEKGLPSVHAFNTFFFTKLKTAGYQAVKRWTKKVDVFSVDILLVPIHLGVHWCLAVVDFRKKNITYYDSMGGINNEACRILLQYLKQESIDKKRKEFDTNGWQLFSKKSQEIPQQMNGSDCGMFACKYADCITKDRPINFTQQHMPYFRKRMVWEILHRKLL
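Compound: 10 µM single point, 0.5% DMSO; Test system: hSENP1 catalytic domain, recombinant; Timing: 50 min reaction at room temperature; Technique: FRET, CFP and YFP emission; Control set: no-enzyme wells low, DMSO-plus-enzyme wells high control.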
SENP8 block-2: SENP8 protease inhibitors, primary screen, biochemical, luminescence | purified SENP8, Z-RLRGG-aminoluciferin cleavage | inhibition, % at 10 µM | 1.2% of 330,000 active; in the data active = inhibition above about 50%
SENP7 block: SENP7 protease inhibitors, primary screen, biochemical, luminescence, uHTS. recombinant SENP7, Z-RLRGG-aminoluciferin luminescence, 40 min. inhibition, % at 5 µM. 1.5% of 330,000 active. AID 434973, 2010. Sentrin-specific protease 7 (Homo sapiens), Q9BQF6;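 active = inhibition above about 50% at the single test dose, limit read from the data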;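 also: plate controls were DMSO with enzyme for no effect and no enzyme buffer wells for full effect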
Target sequence (Q9BQF6 706-1050 limits assumed): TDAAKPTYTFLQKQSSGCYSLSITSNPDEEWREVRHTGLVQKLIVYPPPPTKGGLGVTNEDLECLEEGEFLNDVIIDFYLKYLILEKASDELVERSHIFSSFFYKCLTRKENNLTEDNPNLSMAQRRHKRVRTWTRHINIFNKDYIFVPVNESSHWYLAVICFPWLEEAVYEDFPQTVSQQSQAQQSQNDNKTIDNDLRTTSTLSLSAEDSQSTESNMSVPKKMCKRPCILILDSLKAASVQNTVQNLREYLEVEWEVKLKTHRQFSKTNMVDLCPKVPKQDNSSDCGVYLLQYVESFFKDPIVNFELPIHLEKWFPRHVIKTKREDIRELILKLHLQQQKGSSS
Platelet DG rel: inhibitors of platelet dense granule secretion, primary screen, cell-based, MLPCN, human platelets | human platelet-rich plasma, SFLLRN dense granule ATP release, luminescence | inhibition, %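 (compounds screened at 7.5 µM in platelet-rich plasma)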 | 0.22% of 300,000 active | AID 1663, 2009;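 active = mean replicate score, as percent of positive control, at or above 50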
SENP8 confirm: SENP8 protease inhibitors, retest, confirmation, biochemical, luminescence, single concentration | shares compounds with SENP7 block | Recombinant SENP8, Z-RLRGG-aminoluciferin luminescence, 60 min | inhibition, % at 12.5 µM | 40% of 6,200 active | AID 488912, 2010;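 active = mean inhibition across replicates above about 50%, limit read from the data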
SENP6 conf: SENP6 protease inhibitors, confirmation, biochemical, luminescence, single concentration | shares compounds with SENP7 block | recombinant SENP6, Z-RLRGG-aminoluciferin luminescence | AID 488915, 2010 | 58% of 6,200 active | inhibition, % at 12.5 µM
SENP7 confirm: SENP7 protease inhibitors, retest, confirmation, biochemical, luminescence, single concentration. 69% of 6,200 active. shares compounds with SENP7 block. inhibition, % at 12.5 µM. recombinant SENP7, Z-RLRGG-aminoluciferin luminescence, 40 min
Casp3 SENP sel: caspase-3 protease inhibitors, confirmation, selectivity assay for SENP inhibitor project, biochemical, single concentration. shares compounds with SENP7 block. 60% of 6,200 active. purified caspase-3, Z-DEVD-aminoluciferin luminescence, 60 min. inhibition, % at 12.5 µM. AID 488918, 2010;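 active = mean inhibition above about 50%, limit read from the data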;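 also: plate controls were enzyme with DMSO for no effect and wells without caspase-3 for full effect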
SENP luc ctr: counter-screen for SENP inhibitors: luminescence interference; inhibition, % at 12.5 µM; Pre-incubated SENP8/Z-RLRGG-aminoluciferin, luciferase luminescence interference; 39% of 6,200 active; shares compounds with SENP7 block; AID 488919;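 active = mean inhibition above about 50% when retested at one dose, limit read from the data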;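 also: plate controls were DMSO wells with completed reaction for no effect and substrate without enzyme for full effect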
Numbers without * were called inactive; i = inactive; . = no result shown. Hits are enriched below; roughly 2.6% of the tested compounds scored in any of these assays.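 The calls were made as follows, unless noted: active = mean inhibition above about 50% in the one-dose retest (limit read from the data); inactive = the rest.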

SMILES	SENP6 block	SENP8 block-1	SENP1 FRET inh	SENP8 block-2	SENP7 block	Platelet DG rel	SENP8 confirm	SENP6 conf	SENP7 confirm	Casp3 SENP sel	SENP luc ctr
CCN(CC)c1ccc(C=C2C(=O)OC(c3ccccc3)OC2=O)cc1 (stereo not given)	2	-12	2	-1	-5	10	.	.	.	.	.
CC(C)CN(C1CCS(=O)(=O)C1)S(=O)(=O)c1ccc(C(C)C)cc1 (stereo not given)	-6	2	1	-12	0	4	.	.	.	.	.
COc1ccc(-c2cc(=O)c3ccccc3[nH]2)cc1	-20	-143	-4	-4	-2	-9	.	.	.	.	.
CC(C)NC(=O)c1cc(C(=O)c2cc(Cl)ccc2O)coc1=N	-6	-56	-5	2	4	-18	.	.	.	.	.
O=C1CN(C(=O)COC(=O)c2cccs2)c2ccccc2N1	-2	-12	-7	-4	2	.	.	.	.	.	.
CCCN(CCC)c1nc2ccccc2n2c(C)nnc12	17	-61	2	9	-3	-10	.	.	.	.	.
Cc1ccc(S(=O)(=O)NCc2cn3c(C)csc3n2)cc1	-14	27	1	2	3	-3	.	.	.	.	.
COC(=O)c1ccc(/C=C/c2nc3ccccc3c(=O)[nH]2)cc1	89*	-321	-18	85*	96*	63*	29	24	52*	63*	-4
COc1ccc(OCCNC(=O)c2ccc(C)cc2)cc1	-26	8	1	-4	6	-1	.	.	.	.	.
CC(=O)N(/N=C1\Sc2ccccc2C1=O)c1ccccc1C	87*	-7	-7	90*	63*	-4	15	82*	36	5	8
CCc1nc2c(OCCn3cccc3)cccn2c1N(C)C(=O)c1ccc(OC)cc1	.	12	-2	.	.	.	.	.	.	.	.
COc1ccc(/C=N/N=C(\N)c2nonc2N)cc1OC	17	13	0	11	26	4	.	.	.	.	.
COc1ccccc1C(=O)Nc1ccc2c(c1)OCCO2	53*	13	-2	16	43	12	32	30	71*	69*	52*
Cc1ncoc1C(=O)Nc1ccc2c(c1)OCCO2	64*	3	0	60*	77*	66*	70*	66*	89*	91*	72*
CCOC(=O)C1CCN(c2ccc(-c3cccs3)nn2)CC1	96*	-23	1	91*	95*	40	94*	94*	100*	96*	90*
COc1ccccc1N(CC(=O)Nc1cc(S(=O)(=O)N(C)C)ccc1C)S(=O)(=O)c1cccs1	-6	11	2	-12	3	.	.	.	.	.	.
N#C/C(=C(/O)c1cccc(F)c1)c1nc2ccccc2s1	91*	2	-6	77*	56*	5	58*	59*	72*	77*	35
c1ccc(-c2nc(-c3ccncc3)no2)cc1	82*	18	2	58*	80*	8	-30	-1	50	32	-2
Cc1ccnc(NC(=O)c2cc3ccccc3o2)c1	94*	-4	-7	90*	99*	29	96*	97*	102*	97*	94*
CC(=O)Nc1ccc(NC(=O)Nc2ccc3c(c2)N(C)C(=O)CS3)cc1	2	8	2	-4	0	-3	.	.	.	.	.
O=C1NC(=Nc2ccccc2)S/C1=C/c1cccs1	17	10	-2	59*	32	-8	27	46	20	39	23
COC(=O)c1[nH]c2ccccc2c1NC(=O)Oc1ccccc1	28	i	6	-13	-13	13	.	.	.	.	.
CC(Oc1cccnc1[N+](=O)[O-])C(=O)Nc1ccc(Cl)cn1 (stereo not given)	6	20	4	1	-3	.	.	.	.	.	.
c1ccc(-c2nn3c(-c4ccccc4)nnc3s2)cc1	1	3	-1	-6	-2	5	.	.	.	.	.
Nc1c(C(=O)Nc2cccc(C(=O)O)c2)sc2nc3c(cc12)CCCC3	71*	-294	-25	47	25	1	74*	68*	88*	18	43
SMILES	SENP6 block	SENP8 block-1	SENP1 FRET inh	SENP8 block-2	SENP7 block	Platelet DG rel	SENP8 confirm	SENP6 conf	SENP7 confirm	Casp3 SENP sel	SENP luc ctr
O=C(Nc1nnc(-c2ccco2)s1)c1ccccc1	68*	-236	-10	50	0	-2	16	54*	85*	77*	28
Cc1nc2c(OCc3cccc(Cl)c3)cccn2c1N(C)Cc1cccs1	.	-29	-21	.	.	.	.	.	.	.	.
Cc1c(C(=O)O)oc2ccc(S(=O)(=O)N3CCC(C)CC3)cc12	-3	13	-1	-2	3	.	.	.	.	.	.
COc1ccc(/C=C/C(=O)c2ccccc2)c(OC)c1	3	-53	-61	-17	-5	1	.	.	.	.	.
CC(C)CN(C(=O)c1ccc([N+](=O)[O-])s1)c1c(N)n(Cc2ccccc2)c(=O)[nH]c1=O	10	-1	-6	4	2	-4	.	.	.	.	.
CCOC(=O)c1ccc(NC(=O)c2ccc(CN3CCc4ccccc4C3)cc2)cc1	17	34	-2	3	9	5	.	.	.	.	.
Cc1nc2ccc(NC(=O)c3sccc3C)cc2s1	85*	16	-1	60*	69*	10	71*	71*	90*	81*	73*
Cc1ncoc1C(=O)Nc1ncc([N+](=O)[O-])s1	95*	21	-36	93*	97*	20	99*	100*	103*	99*	98*
O=C1CC(c2ccc(O)cc2)Oc2cc(O)cc(O)c21 (stereo not given)	27	-1	1	17	5	-1	.	.	.	.	.
